Source: ChEMBL document CHEMBL2169866, “Antihypertensive profile of 2-thienyl-3,4-methylenedioxybenzoylhydrazone is mediated by activation of the A2A adenosine receptor” (Eur J Med Chem, 2012)

What was measured:
[1] = tested on: Rattus norvegicus; assay: Antihypertensive activity in spontaneous hypertensive rat assessed as reduction in systolic blood pressure at 20 mg/kg/day, po for 7 days (reference value: 121.2 +/- 4.5 mmHg); type: functional, Artery
Method in brief: (§1)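 Male SHR, 13 weeks old, received 20 mg/kg orally once daily for 14 days. Noninvasive tail-cuff plethysmography 4 h post-dose gave systolic pressure, diastolic pressure and heart rate. Measurements were made at baseline and on days 1, 3, 5, 7, 11 and 14. n = 6, mean ± SEM.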

[2] = tested on: Rattus norvegicus; assay: Effect on diastolic blood pressure in WKY rat at 10 mg/kg/day, ip for 14 days (reference value: 72.6 +/- 4.7 mmHg); conditions: in vivo, 336 h
[3] = tested on: Rattus norvegicus; assay: Effect on heart rate in spontaneous hypertensive rat at 10 mg/kg/day, ip for 7 days (reference value: 419 +/- 11 bpm); conditions: in vivo, 168 h
[4] = tested on: Aorta; assay: Vasorelaxation activity in WKY rat aortic rings with intact endothelium assessed as reduction in phenylephrine-induced contraction; type: functional, tissue-based
Method in brief: (§2)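 Isolated thoracic aortic rings from WKY rats were studied by isometric tension recording. Endothelium was judged intact when acetylcholine gave >80% relaxation, and was removed mechanically where stated. Rings were precontracted with a single phenylephrine concentration (10), then exposed to cumulative test concentrations (1–300). DMSO served as control. L-NAME, ZM 241385 (100 nM) or glibenclamide (5 µM) were added 20 min before phenylephrine. IC50 was derived per experiment. n = 6, mean ± SEM.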

[5] = tested on: Rattus norvegicus; assay: Antihypertensive activity in spontaneous hypertensive rat assessed as reduction in diastolic blood pressure at 10 mg/kg/day, ip for 14 days (reference value: 175.9 +/-7.3 mmHg); conditions: route intraperitoneal
[6] = tested on: Aorta; assay: Vasorelaxation activity in WKY rat aortic rings with denuded endothelium assessed as reduction in phenylephrine-induced contraction relative to untreated control; type: functional; parameters: scale not given: the % may be the effect or the level left; method in brief: as §2
[7] = tested on: Aorta; assay: Vasorelaxation activity in WKY rat aortic rings with intact endothelium assessed as reduction in phenylephrine-induced contraction in presence of 100 uM NOS inhibitor L-NAME; type: functional; parameters: scale not given: the % may be the effect or the level left; method in brief: as §2
[8] = target: Adenosine receptor A2a (Homo sapiens) (UniProt P29274); assay: Displacement of [3HCGS21680 from human recombinant A2A receptor expressed in HEK293 cells at 10 uM; type: cell-based
Adenosine receptor A2a (Homo sapiens), sequence (P29274 whole entry): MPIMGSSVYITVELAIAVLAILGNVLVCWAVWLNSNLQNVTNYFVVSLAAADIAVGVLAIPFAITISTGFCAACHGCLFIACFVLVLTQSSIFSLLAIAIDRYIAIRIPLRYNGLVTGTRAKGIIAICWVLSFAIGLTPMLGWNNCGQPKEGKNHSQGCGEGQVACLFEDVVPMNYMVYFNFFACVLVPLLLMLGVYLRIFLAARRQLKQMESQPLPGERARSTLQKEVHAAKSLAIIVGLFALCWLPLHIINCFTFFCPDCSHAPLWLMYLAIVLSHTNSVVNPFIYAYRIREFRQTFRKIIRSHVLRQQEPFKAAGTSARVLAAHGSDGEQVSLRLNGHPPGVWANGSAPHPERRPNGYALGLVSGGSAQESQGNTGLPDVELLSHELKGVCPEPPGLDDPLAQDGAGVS
Method in brief: (§3)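 Radioligand competition binding used agonist radioligands at these levels: [3H]CCPA 1 nM for A1, [3H]CGS21680 6 nM for A2A, and [125I]AB-MECA 0.15 nM for A3. Results are expressed as percent inhibition of control specific binding: 100 − (measured specific binding / control specific binding × 100).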

[9] = tested on: Rattus norvegicus; assay: Antihypertensive activity in spontaneous hypertensive rat assessed as reduction in diastolic blood pressure at 20 mg/kg/day, po for 7 days (reference value: 72.6 +/- 4.7 mmHg); type: functional, Artery; method in brief: as §1
[10] = tested on: Rattus norvegicus; assay: Effect on heart rate in WKY rat at 10 mg/kg/day, ip for 14 days (reference value: 383 +/- 21 bpm); conditions: in vivo, 336 h
[11] = tested on: Aorta; assay: Vasorelaxation activity in WKY rat aortic rings with intact endothelium assessed as reduction in phenylephrine-induced contraction relative to untreated control; type: functional; parameters: scale not given: the % may be the effect or the level left; method in brief: as §2
[12] = tested on: Aorta; assay: Vasorelaxation activity in WKY rat aortic rings with denuded endothelium assessed as reduction in phenylephrine-induced contraction in presence of 5 uM KATP channel blocker glibenclamide; type: functional; parameters: scale not given: the % may be the effect or the level left; method in brief: as §2
[13] = tested on: Rattus norvegicus; assay: Effect on systolic blood pressure in WKY rat at 10 mg/kg/day, ip for 7 days (reference value: 121.1 +/- 4.5 mmHg); conditions: in vivo, 168 h
[14] = tested on: Aorta; assay: Vasorelaxation activity in WKY rat aortic rings with intact endothelium assessed as reduction in phenylephrine-induced contraction in presence of 100 nM A2A antagonist ZM241385; type: functional; parameters: scale not given: the % may be the effect or the level left; method in brief: as §2
[15] = tested on: Rattus norvegicus; assay: Antihypertensive activity in spontaneous hypertensive rat assessed as reduction in systolic blood pressure at 10 mg/kg/day, ip for 14 days (reference value: 226 +/-11 mmHg); conditions: route intraperitoneal
[16] = tested on: Rattus norvegicus; assay: Antihypertensive activity in spontaneous hypertensive rat assessed as reduction in diastolic blood pressure at 10 mg/kg/day, ip for 7 days (reference value: 175.9 +/-7.3 mmHg); conditions: route intraperitoneal
[17] = target: T1, Adenosine receptor A1 (Homo sapiens) (UniProt P30542); assay: Displacement of [3H]CCPA from human recombinant A1 receptor expressed in CHO cells at 10 uM; type: cell-based; method in brief: as §3
T1 sequence (whole entry): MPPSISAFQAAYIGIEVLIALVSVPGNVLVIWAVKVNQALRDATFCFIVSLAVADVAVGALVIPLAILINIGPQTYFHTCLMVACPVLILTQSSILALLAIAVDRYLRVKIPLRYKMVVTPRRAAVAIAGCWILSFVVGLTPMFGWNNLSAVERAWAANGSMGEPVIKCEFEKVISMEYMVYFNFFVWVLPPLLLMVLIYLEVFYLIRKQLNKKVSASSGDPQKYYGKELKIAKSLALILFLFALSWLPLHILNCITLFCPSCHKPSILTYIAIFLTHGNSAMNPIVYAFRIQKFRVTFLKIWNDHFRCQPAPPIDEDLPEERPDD

[18] = tested on: Rattus norvegicus; assay: Antihypertensive activity in spontaneous hypertensive rat assessed as reduction in systolic blood pressure at 20 mg/kg/day, po for 14 days (reference value: 121.2 +/- 4.5 mmHg); type: functional, Artery; method in brief: as §1
[19] = tested on: Rattus norvegicus; assay: Effect on diastolic blood pressure in WKY rat at 10 mg/kg/day, ip for 7 days (reference value: 72.6 +/- 4.7 mmHg); conditions: in vivo, 168 h
[20] = target: T2, Adenosine receptor A3 (Homo sapiens) (UniProt P0DMS8); assay: Displacement of [[125I]AB-MECA from human recombinant A3 receptor expressed in HEK293 cells at 10 uM; type: cell-based; method in brief: as §3
T2 sequence (whole entry): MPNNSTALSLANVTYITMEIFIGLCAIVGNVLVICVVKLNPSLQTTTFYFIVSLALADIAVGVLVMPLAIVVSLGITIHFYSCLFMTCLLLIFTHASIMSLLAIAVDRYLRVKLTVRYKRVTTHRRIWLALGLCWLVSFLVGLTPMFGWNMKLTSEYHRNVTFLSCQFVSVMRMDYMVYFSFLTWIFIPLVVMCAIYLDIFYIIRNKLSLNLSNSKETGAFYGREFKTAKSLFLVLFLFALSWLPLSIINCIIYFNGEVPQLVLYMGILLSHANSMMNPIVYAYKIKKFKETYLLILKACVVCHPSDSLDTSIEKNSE

[21] = tested on: Rattus norvegicus; assay: Antihypertensive activity in spontaneous hypertensive rat assessed as reduction in systolic blood pressure at 10 mg/kg/day, ip for 7 days (reference value: 226 +/-11 mmHg); conditions: route intraperitoneal
[22] = tested on: Rattus norvegicus; assay: Antihypertensive activity in spontaneous hypertensive rat assessed as reduction in diastolic blood pressure at 20 mg/kg/day, po for 14 days (reference value: 72.6 +/- 4.7 mmHg); type: functional, Artery; method in brief: as §1
[23] = tested on: Rattus norvegicus; assay: Effect on heart rate in spontaneous hypertensive rat at 10 mg/kg/day, ip for 14 days (reference value: 419 +/- 11 bpm); conditions: in vivo, 336 h
[24] = tested on: Rattus norvegicus; assay: Effect on heart rate in WKY rat at 10 mg/kg/day, ip for 7 days (reference value: 383 +/- 21 bpm); conditions: in vivo, 168 h
[25] = tested on: Rattus norvegicus; assay: Effect on systolic blood pressure in WKY rat at 10 mg/kg/day, ip for 14 days (reference value: 121.1 +/- 4.5 mmHg); conditions: in vivo, 336 h
[26] = tested on: Rattus norvegicus; assay: Effect on heart rate in spontaneous hypertensive rat at 20 mg/kg/day, po for 14 days (reference value: 383 +/- 21 bpm); type: organism-based; parameters: route oral; conditions: in vivo, 336 h; method in brief: as §1
[27] = tested on: Rattus norvegicus; assay: Effect on heart rate in spontaneous hypertensive rat at 20 mg/kg/day, po for 7 days (reference value: 383 +/- 21 bpm); type: organism-based; parameters: route oral; conditions: in vivo, 168 h; method in brief: as §1

## O=C(N/N=C/c1ccc2c(c1)OCO2)c1cccs1
[1]
  Activity: 109 mmHg
[2]
  Activity: 88 mmHg
[3]
  Activity: 376 bpm
[4]
  Activity: Dose-dependent effect
  IC50: 6.9 µM
[5]
  Activity: 95.5 mmHg
[6]
  Activity: 28.4%
[7]
  Activity: 9.1%
[8]
  inhibition: 47.5%
[9]
  Activity: 79.4 mmHg
[10]
  Activity: 398 bpm
[11]
  Activity: 100%
[12]
  Activity: 3.6%
[13]
  Activity: 109 mmHg
[14]
  Activity: 8.3%
[15]
  Activity: 118 mmHg
[16]
  Activity: 106.2 mmHg
[17]
  inhibition: 29.1%
[18]
  Activity: 109 mmHg
[19]
  Activity: 79.4 mmHg
[20]
  inhibition: 67.5%
[21]
  Activity: 126.2 mmHg
[22]
  Activity: 88 mmHg
[23]
  Activity: 344.8 bpm
[24]
  Activity: 379 bpm
[25]
  Activity: 109 mmHg
[26]
  Activity: 398 bpm
[27]
  Activity: 379 bpm
